Test results as given in ChEMBL document CHEMBL4138258 (ACS Med Chem Lett, 2017).

Key:
[1] = test system: Rattus norvegicus; test: Toxicity in Sprague-Dawley rat assessed as decrease in core body temperature at 0.3 mg/kg, po measured after 60 mins by rectal probe method; type: organism-based; settings: in vivo, 1 h
[2] = test system: Rattus norvegicus; test: Toxicity in Sprague-Dawley rat assessed as effect on locomotor activity up to 100 mg/kg, po; type: organism-based; settings: in vivo
[3] = biological target: T1, Cannabinoid receptor 2 (Homo sapiens, UniProt P34972); test: Agonist activity at recombinant human CB2 receptor expressed in HEK293 cells assessed as increase in beta arrestin recruitment measured after 2 to 3 hrs by PathHunter assay; type: functional, cell-based
T1 sequence (P34972 whole entry): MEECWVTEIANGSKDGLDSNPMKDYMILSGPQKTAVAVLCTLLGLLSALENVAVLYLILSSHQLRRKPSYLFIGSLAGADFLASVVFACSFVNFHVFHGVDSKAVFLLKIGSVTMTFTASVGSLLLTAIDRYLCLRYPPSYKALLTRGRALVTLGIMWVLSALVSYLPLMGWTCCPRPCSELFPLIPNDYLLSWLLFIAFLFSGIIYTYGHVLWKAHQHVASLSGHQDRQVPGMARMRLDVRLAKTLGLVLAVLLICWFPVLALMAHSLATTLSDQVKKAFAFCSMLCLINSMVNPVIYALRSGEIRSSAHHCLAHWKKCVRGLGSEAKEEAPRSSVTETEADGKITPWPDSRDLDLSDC

[4] = test system: Rattus norvegicus; test: Toxicity in Sprague-Dawley rat assessed as change in body temperature up to 100 mg/kg, po; type: organism-based; settings: in vivo
[5] = Ratio of drug level in brain to plasma in Sprague-Dawley rat at 3 mg/kg, po measured after 2 hrs; type: ADME, organism-based; settings: brain and plasma, read-out: BPR
[6] = biological target: T2, Cannabinoid receptor 2 (Rattus norvegicus) (UniProt Q9QZN9); test: Agonist activity at recombinant rat CB2 receptor expressed in HEK293 cells assessed as increase in beta arrestin recruitment measured after 2 to 3 hrs by PathHunter assay relative to CP55940; type: functional, cell-based
T2 sequence (whole entry): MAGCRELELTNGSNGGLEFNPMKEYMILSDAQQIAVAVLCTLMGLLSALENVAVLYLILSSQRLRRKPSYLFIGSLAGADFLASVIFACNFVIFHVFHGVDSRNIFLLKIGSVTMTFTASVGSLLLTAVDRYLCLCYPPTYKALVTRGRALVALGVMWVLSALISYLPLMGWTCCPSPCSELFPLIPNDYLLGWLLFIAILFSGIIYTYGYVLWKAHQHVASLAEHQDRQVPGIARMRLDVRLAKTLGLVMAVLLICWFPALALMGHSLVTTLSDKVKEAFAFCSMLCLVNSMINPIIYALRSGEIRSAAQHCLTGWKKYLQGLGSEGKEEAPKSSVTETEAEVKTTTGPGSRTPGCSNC
Outline: (§1)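 Beta-arrestin recruitment EC50 is the mean of three or more independent experiments (logSD < 0.4). Intrinsic activity (Emax) is expressed relative to CP-55,940 set at 100.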

[7] = Half life in rat liver microsomes; type: ADME, microsome
[8] = biological target: Cannabinoid receptor 1 (Rattus norvegicus, UniProt P20272); test: Agonist activity at recombinant rat CB1 receptor expressed in HEK293 cells assessed as increase in beta arrestin recruitment measured after 2 to 3 hrs by PathHunter assay; type: functional, cell-based
Cannabinoid receptor 1 (Rattus norvegicus, UniProt P20272), sequence (P20272 whole entry): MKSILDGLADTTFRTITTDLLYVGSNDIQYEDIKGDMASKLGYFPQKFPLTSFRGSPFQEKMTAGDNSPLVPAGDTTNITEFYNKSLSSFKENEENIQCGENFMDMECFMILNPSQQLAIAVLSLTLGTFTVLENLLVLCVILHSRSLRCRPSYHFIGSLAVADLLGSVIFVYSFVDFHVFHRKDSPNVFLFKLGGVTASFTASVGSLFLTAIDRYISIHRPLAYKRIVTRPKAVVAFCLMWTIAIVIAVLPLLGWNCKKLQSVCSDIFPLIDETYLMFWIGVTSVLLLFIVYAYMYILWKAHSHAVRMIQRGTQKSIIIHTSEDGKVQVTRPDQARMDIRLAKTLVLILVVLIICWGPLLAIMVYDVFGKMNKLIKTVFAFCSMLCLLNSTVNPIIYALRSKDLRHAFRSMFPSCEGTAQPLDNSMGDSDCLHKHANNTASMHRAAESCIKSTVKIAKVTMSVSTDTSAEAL

[9] = biological target: T3, Cannabinoid receptor 2 (Rattus norvegicus, UniProt Q9QZN9); test: Agonist activity at recombinant rat CB2 receptor expressed in HEK293 cells assessed as increase in beta arrestin recruitment measured after 2 to 3 hrs by PathHunter assay; type: functional, cell-based
T3 sequence (Q9QZN9 whole entry): T2 sequence (whole entry)

[10] = biological target: T4, Cannabinoid receptor 1 (Homo sapiens, UniProt P21554); test: Agonist activity at recombinant human CB1 receptor expressed in HEK293 cells assessed as increase in beta arrestin recruitment measured after 2 to 3 hrs by PathHunter assay; type: functional, cell-based
T4 sequence (P21554 whole entry): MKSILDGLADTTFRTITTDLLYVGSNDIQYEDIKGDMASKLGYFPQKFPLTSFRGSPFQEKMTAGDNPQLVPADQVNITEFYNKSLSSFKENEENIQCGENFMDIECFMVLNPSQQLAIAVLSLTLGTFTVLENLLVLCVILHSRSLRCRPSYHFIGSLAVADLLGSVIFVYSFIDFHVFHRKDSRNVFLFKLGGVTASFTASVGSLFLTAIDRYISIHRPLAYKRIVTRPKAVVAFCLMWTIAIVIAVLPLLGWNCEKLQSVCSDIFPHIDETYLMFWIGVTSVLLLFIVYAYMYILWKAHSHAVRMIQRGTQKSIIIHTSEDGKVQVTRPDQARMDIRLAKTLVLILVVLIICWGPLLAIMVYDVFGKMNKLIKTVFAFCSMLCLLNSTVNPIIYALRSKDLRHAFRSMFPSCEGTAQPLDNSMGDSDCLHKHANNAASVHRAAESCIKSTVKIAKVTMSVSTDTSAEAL

[11] = Half life in human liver microsomes; type: ADME, microsome
[12] = biological target: T1, Cannabinoid receptor 2; test: Agonist activity at recombinant human CB2 receptor expressed in HEK293 cells assessed as increase in beta arrestin recruitment measured after 2 to 3 hrs by PathHunter assay relative to CP55940; type: functional, cell-based
[13] = biological target: T4, Cannabinoid receptor 1; test: Agonist activity at recombinant human CB1 receptor expressed in HEK293 cells assessed as increase in beta arrestin recruitment measured after 2 to 3 hrs by PathHunter assay relative to CP55940; type: functional, cell-based; outline: as §1
[14] = biological target: Cannabinoid receptor 1 (Rattus norvegicus) (UniProt P20272); test: Agonist activity at recombinant rat CB1 receptor expressed in HEK293 cells assessed as increase in beta arrestin recruitment measured after 2 to 3 hrs by PathHunter assay relative to CP55940; type: functional, cell-based; outline: as §1
Cannabinoid receptor 1 (Rattus norvegicus), sequence (P20272 whole entry): as the sequence (P20272 whole entry) above

Q: For `CCCCCCC(C)(C)c1ccc([C@@H]2C[C@H](O)CC[C@H]2CCCO)c(O)c1` [CP-55940], which Activity [1] is on record?
A: The Activity was “Toxic”.

Q: For `CC(C)(NC(=O)c1nn(-c2c[n+]([O-])ccn2)c2c1C[C@@H]1C[C@H]21)C(F)(F)F`, which Activity [2] is on record?
A: The Activity was “Non-Toxic”.

Q: What about the EC50 [3] of the same compound?
A: The EC50 was 2.3 nM.

Q: And the Activity [4]?
A: Its Activity is “Non-Toxic”.

Q: And the Kp at 2 h [5]?
A: The Kp at 2 h was 0.83.

Q: What about the Emax [6] of the same compound?
A: Its Emax is 98%.

Q: What about the half-life [7] of the same compound?
A: The half-life was > 1 h.

Q: And the EC50 [8]?
A: The EC50 was > 10000 nM.

Q: What about the EC50 [9] of the same compound?
A: The EC50 was 6.3 nM.

Q: And the EC50 [10]?
A: The EC50 was > 10000 nM.

Q: And the half-life [11]?
A: Its half-life is > 1 h.

Q: And the Emax [12]?
A: Its Emax is 108%.

Q: Which EC50 [3] does the source give for `CC(C)[C@@H](CF)NC(=O)c1nn(-c2c[n+]([O-])ccn2)c2c1C[C@@H]1C[C@H]21` here?
A: The EC50 was 3.8 nM.

Q: What about the Emax [13] of the same compound?
A: The Emax was 96%.

Q: What about the Emax [6] of the same compound?
A: The Emax was 87%.

Q: And the Emax [14]?
A: Its Emax is 74%.

Q: And the half-life [7]?
A: Its half-life is > 1 h.

Q: What about the EC50 [8] of the same compound?
A: The EC50 was 2700 nM.

Q: And the EC50 [9]?
A: The EC50 was 6.4 nM.

Q: What about the EC50 [10] of the same compound?
A: The EC50 was 6100 nM.

Q: What about the half-life [11] of the same compound?
A: Its half-life is > 1 h.

Q: What about the Emax [12] of the same compound?
A: Its Emax is 98%.
